Assay results published in ChEMBL document CHEMBL4813968, “Synthesis and evaluation of 3'-fluorinated 7-deazapurine nucleosides as antikinetoplastid agents” (Eur J Med Chem, 2021).

Tests used:
MRC5 = experiment: Cytotoxicity against human MRC5 cells assessed as reduction in cell viability after 3 days by resazurin dye based fluorimetric analysis; conditions: MRC5, 72 h
In short: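 MRC-5_SV2 cells, 1.5×10⁵ cells/mL in MEM with Earl's salts, L-glutamine, NaHCO₃ and 5% inactivated FCS, were exposed 3 days at 37 °C, 5% CO₂ to a 10-point 4-fold dilution series, final DMSO <1%. Resazurin was added for 4 h, fluorescence read at ex 550/em 590 nm, and IC₅₀ derived versus untreated and medium controls.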

Macrophage = experiment: Cytotoxicity against mouse primary macrophage cells assessed as reduction in cell viability; type: cell-based
In short: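 Macrophage toxicity was scored microscopically within the L. infantum assays, using cell detachment, lysis and granulation. At least 500 cells over adjacent fields were scored semi-quantitatively, and CC₅₀ was taken from % reduction in normal cells versus untreated controls.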

[1] = Selectivity index, ratio of EC50 for human MRC5 cells to EC50 for antitrypanosomal activity against Trypanosoma brucei brucei; type: toxicity; conditions: read-out: Ratio EC50
In short: (§1)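 Selectivity index is the MRC-5 EC₅₀ divided by the parasite EC₅₀.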

[2] = Selectivity index, ratio of EC50 for cytotoxicity against mouse primary macrophage to EC50 for antileishmanial activity against Leishmania infantum MHOM/MA(BE)/67 infected in mouse primary peritoneal macrophages; type: toxicity; conditions: read-out: Ratio EC50
Leishmania infantum = experiment: Antileishmanial activity against Leishmania infantum MHOM/MA(BE)/67 infected in mouse primary peritoneal macrophages treated 2 hrs post-infection and incubated for 5 days by Giemsa staining based microscopic analysis; type: functional, organism-based; conditions: MHOM/MA(BE)/67, Peritoneal macrophage
In short: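 Peritoneal macrophages from mice, harvested 2 days after 2% potato starch stimulation, infected after 48 h with L. infantum in supplemented RPMI-1640 with 5% FCS. Compounds were added 2 h post-infection as a 10-point 4-fold dilution series, final DMSO <1%, and incubated 5 days at 37 °C, 5% CO₂. Amastigotes per macrophage were counted after 10% Giemsa staining, and IC₅₀ was taken from % reduction versus untreated-infected controls.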

[3] = Selectivity index, ratio of EC50 for cytotoxicity against human MRC5 cells to EC50 for antitrypanosomal activity against Trypanosoma cruzi Tulahuen CL2 infected in human MRC5 cells; type: toxicity, cell-based; conditions: read-out: Ratio EC50; in short: as §1
[4] = Selectivity index, ratio of EC50 for human MRC5 cells to EC50 for antitrypanosomal activity against Trypanosoma brucei rhodesiense; type: toxicity; conditions: read-out: Ratio EC50; in short: as §1
Trypanosoma cruzi = experiment: Antitrypanosomal activity against Trypanosoma cruzi Tulahuen CL2 infected in human MRC5 cells assessed as inhibition of parasite growth incubated for 7 days by chlorophenol red-fl-D-galactopyranoside based spectrophotometric analysis; type: functional, organism-based; conditions: Tulahuen CL2, MRC5, 168 h
In short: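 T. cruzi Tulahuen CL2 β-galactosidase strain was maintained on MRC-5_SV2 cells. Wells held 4×10³ cells plus 4×10⁴ parasites with a 10-point 4-fold compound series, final DMSO <1%. After 7 days at 37 °C, 5% CO₂, substrate was added and absorbance read at 540 nm after 4 h at 37 °C. IC₅₀ was taken from % reduction versus infected and uninfected controls.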

[5] = test system: Trypanosoma brucei brucei; experiment: Antitrypanosomal activity against Trypanosoma brucei brucei assessed as parasite growth inhibition; type: functional, organism-based
[6] = test system: Trypanosoma brucei rhodesiense; experiment: Antitrypanosomal activity against Trypanosoma brucei rhodesiense assessed as parasite growth inhibition; type: functional, organism-based

SMILES | EC50 (MRC5) [µM] | EC50 (Macrophage) [µM] | selectivity ratio [1] | selectivity ratio [2] | EC50 (Leishmania infantum) [µM] | selectivity ratio [3] | selectivity ratio [4] | EC50 (Trypanosoma cruzi) [µM] | EC50 [5] [µM] | EC50 [6] [µM]
Nc1ncnc2c1c(-c1ccc(F)cc1)cn2[C@@H]1O[C@H](CO)[C@H](F)[C@H]1O | > 64 | 32 | > 4 | 1 | 22.6 | > 44 | > 5 | 1.45 | 16.2 | 14.1
C=Cc1cn([C@@H]2O[C@H](CO)[C@@H](F)[C@H]2O)c2ncnc(N)c12 | 20.2 | > 64 | 25 | > 1 | 39.3 | 31 | 59 | 0.65 | 0.81 | 0.34
Nc1ncnc2c1c(-c1ccc(Cl)cc1)cn2[C@@H]1O[C@H](CO)[C@@H](F)[C@H]1O | 16.9 | 32 | 2 | 3 | 12.7 | 23 | 2 | 0.74 | 7.02 | 5.18
Nc1ncnc2c1c(-c1ccc(Cl)c(Cl)c1)cn2[C@@H]1O[C@H](CO)[C@@H](F)[C@H]1O | 4.14 | 8 | 1 | 3 | 2.83 | 19 | 2 | 0.22 | 2.7 | 1.55
Nc1ncnc2c1c(Br)cn2[C@@H]1O[C@H](CO)[C@H](F)[C@H]1O | 0.75 | 20 | 23 | 2 | 8.2 | < 1 | 152 | 7.46 | 0.032 | 0.0049
Nc1ncnc2c1c(-c1ccc(Cl)cc1)cn2[C@@H]1O[C@H](CO)[C@H](F)[C@H]1O | 21.7 | 8 | 4 | 1 | 5 | 130 | 10 | 0.17 | 5.22 | 2.27
Nc1ncnc2c1c(-c1ccccc1)cn2[C@@H]1O[C@H](CO)[C@@H](F)[C@H]1O | > 64 | > 64 | > 2 | 1 | 50.8 | > 7 | > 1 | 9.14 | 32 | 32.7
COc1ccc(-c2cn([C@@H]3O[C@H](CO)[C@@H](F)[C@H]3O)c3ncnc(N)c23)cc1 | 14.1 | 32 | < 1 | 1 | 32.5 | 2 | < 1 | 8.61 | 43.6 | 25.7
C#Cc1cn([C@@H]2O[C@H](CO)[C@@H](F)[C@H]2O)c2ncnc(N)c12 | 0.16 | 0.13 | 4 | 1 | 0.13 | 4 | 7 | 0.04 | 0.04 | 0.02
Cc1cc(-c2cn([C@@H]3O[C@H](CO)[C@H](F)[C@H]3O)c3ncnc(N)c23)ccc1Cl | 20.9 | 8 | 3 | 1 | 5.34 | 28 | 6 | 0.75 | 7.23 | 3.61
Nc1ncnc2c1c(-c1ccc(Cl)c(Cl)c1)cn2[C@@H]1O[C@H](CO)[C@H](F)[C@H]1O | 7.38 | 8 | 3 | 2 | 3.87 | 35 | 4 | < 0.21 | 2.34 | 1.72
Nc1ncnc2c1c(-c1ccc(Cl)c(F)c1)cn2[C@@H]1O[C@H](CO)[C@H](F)[C@H]1O | 18.6 | 8 | 4 | 1 | 5.95 | 44 | 13 | 0.42 | 4.22 | 1.43
